# A selection: hits, their analogues and other compounds. The true share with any hit is near 2.2%.
# Ecoli rRNA inh = inhibitors of bacterial rRNA selective over humanized ribosomes; E. coli WT GFP vs humanized-ribosome RFP mutants, fluorescence, 24 h; hits give low values; DMSO median 0, no signal -100; GFP signal change (wild-type ribosome), % (concentration not given with the values); actives 1.6% (n = 350,000); AID 720706;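 active means significant combined selectivity score with lowered wild-type GFP, culture density cut under 30%, mutant RFP and density less affected; inactive means any of these conditions unmet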
# CR mimetic SO = caloric restriction mimetics inhibiting age-related superoxide in yeast; S. cerevisiae aged cells, superoxide DHE fluorescence; hits give low values; AID 2690; actives 0.18% (n = 330,000); superoxide response (% of plate mean), % at 10 µM;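 active means superoxide response under a set limit, about three screen SD below normal, cut at about 65% in these data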;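 further: yeast aged for seven days with compound at 30 °C before DHE staining; 100% = average MFI of all compound-treated wells on the plate with controls excluded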
# PglD inh = blocks C. jejuni PglD acetyltransferase activity. AID 602405. actives 0.098% (n = 360,000). purified PglD enzyme, DTNB colorimetric CoA detection. inhibition, % at 12.5 µM; in the data active means inhibition above about 16%, passing the limit was not always enough
# SUMO Mot1 rescue = SUMOylation pathway inhibition by Mot1-301 growth rescue | growth rescue, % at 18.8 µM | S. cerevisiae Mot1-301 growth rescue, ATP luminescence, 38.5C; percent above DMSO median, 100 means doubled | actives 1% (n = 320,000);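 active means every valid replicate shows activation above 250% relative to neutral control wells; inactive means the rest, any valid replicate at or below 250%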;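 further: OY570 slx delta 5 strain wells were the positive control but not used for scaling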
# Cneo AK release = Cryptococcus neoformans lysis via adenylate kinase release | C. neoformans lysis, adenylate kinase release luminescence, 4 h; normalised: neutral wells 0, clomiphene wells 100 | lysis activity, % at 15 µM | actives 0.2% (n = 360,000) | AID 651654;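 active means mean lysis activity across replicates of at least 80%, whatever share of replicates individually reach that level; inactive means mean lysis activity below 80%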
#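 Assay system: Cryptococcus neoformans yeast cells / Dosing: single-point compound dose / Timing: 4 h at 37 °C static, read 1 h later / Measured by: luminescence of released adenylate kinase using an AK detection reagent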
# Active calls of the source: *; nt = no result shown; ! = not confirmed by another sample.
SMILES,Ecoli rRNA inh,CR mimetic SO,PglD inh,SUMO Mot1 rescue,Cneo AK release
COc1ccc(NC(=O)Nc2ccc3c(c2)C(=O)N([C@H](C)CO)C[C@H](C)[C@@H](CN(C)S(=O)(=O)c2c(C)noc2C)O3)cc1,-1.5,nt,nt,nt,nt
CC(C)CC1(C)N=C(c2ccccc2)C(=S)N1 (stereo not given),-1.0,86.3,1.5,-4.1,82.1*
Cc1ccc(C(CC(=O)N2CCCC2)c2ccccc2)c(O)c1 (stereo not given),-26.4*,98.8,1.1,-17.6,1.3
Cc1ccccc1OCC(=O)Nc1ccccc1-c1ccccc1,-38.1*,109.1,nt,-7.8,nt
COc1ccc2c3c([nH]c2c1)[C@H](CO)N(C(=O)Nc1ccc(F)cc1)CC31CCN(S(=O)(=O)c2cccc(F)c2)CC1,-0.1,nt,nt,nt,nt
COc1cccc(-c2cnc3c(c2)C(=O)N([C@@H](C)CO)C[C@H](C)[C@@H](CN(C)CC2CCCC2)O3)c1,-3.1,nt,-2.3,nt,-2.4
COc1ccccc1-c1ccc2n(c1=O)C[C@H]1[C@H](CO)[C@@H](C(=O)NCCCN(C)C)N(C(C)=O)[C@@H]21,2.7,nt,-5.8,nt,0.2
CC(C)c1nc(C(=O)N2CCc3c([nH]c4ccccc34)C2c2ccccn2)cs1 (stereo not given),-30.4,107.9,nt,-19.6,nt
CCOc1cc(NC(=O)Nc2ccc(F)cc2)c(OCC)cc1NC(=O)CC,-38.4*,94.9,-12.2,-3.3,-0.3
BrC(/C=C\c1ccccc1)=N/Nc1nc(N2CCOCC2)nc(N2CCOCC2)n1,2.9,95.4,nt,320.4*,nt
CCN(c1ccccc1)S(=O)(=O)c1ccc(Cl)c(NC(=O)CSc2nnc(C)s2)c1,-31.9*,90.7,nt,58.5,nt
O=C(Nc1ccc2cccnc2c1)c1ccc(Br)cc1,10.4,100.3,-4.0,326.2,1.5
CN(c1ccccc1)S(=O)(=O)c1ccc(NC(=O)c2ccc(F)cc2)cc1,-27.8*,88.8,nt,0.5,nt
O=C1CN(S(=O)(=O)c2ccc(Cl)cc2)c2ccccc2N1,-22.0*,93.2,-1.3,9.1,1.6
CN(C)CCNC(=O)c1ccc2c(c1)NC(=O)c1ccccc1S2,4.2,99.4,-3.8,335.7*,-0.8
C[C@H](CO)N1C[C@H](C)[C@H](CN(C)S(=O)(=O)c2cccs2)Oc2ccc(NC(=O)Cn3cnnn3)cc2C1=O,-2.0,nt,-10.9,nt,2.8
O=C(O)Cn1cc(/C=C2\SC(=O)N(c3ccccc3)C2=O)c2ccccc21,7.8,98.9,-2.9,672.4*,0.6
COc1ccc2c3c(n(C)c2c1)[C@@H](CO)N(Cc1ccncc1)CC31CCN(C(=O)C2CCCCC2)CC1,-0.2,nt,nt,nt,nt
NCC[C@@H]1CC[C@@H](NC(=O)Nc2ccc(F)cc2)[C@@H](CO)O1,1.6,nt,0.2,nt,-2.3
C[C@H]1CN([C@@H](C)CO)S(=O)(=O)c2ccc(-c3ccccc3)cc2O[C@H]1CN(C)C(=O)c1ccc2c(c1)OCO2,-14.1,nt,-2.2,nt,-1.8
COc1cccc(-c2cn(CC[C@@H]3CC[C@H](NC(C)=O)[C@H](CO)O3)nn2)c1,2.1,nt,-3.6,nt,0.2
O=C(NCC[C@H]1CC[C@H](NC(=O)C2CCOCC2)[C@@H](CO)O1)c1ccc(F)cc1,-1.8,nt,-2.8,nt,-3.2
O=C(OCc1ccccc1)/C(=C/c1cccc(Br)c1)NC(=O)c1ccco1,-29.2*,94.7,-0.8,-6.8,0.0
Cc1n[nH]c(C)c1S(=O)(=O)N1CCC(C(=O)N2CCn3c2nc2ccccc23)CC1,-22.9*,111.2,-1.0,-8.1,1.8
COc1ccc(S(=O)(=O)Nc2ccc3c(c2)C(=O)N([C@@H](C)CO)C[C@@H](C)[C@@H](CN(C)C(=O)CCCN(C)C)OCCCC[C@@H](C)O3)cc1,3.5,nt,-1.1,nt,-1.0
SMILES,Ecoli rRNA inh,CR mimetic SO,PglD inh,SUMO Mot1 rescue,Cneo AK release
Cc1ccc(C)c(NC(=S)N2CCC(c3nc4ccccc4s3)CC2)c1,-34.7*,96.7,-3.0,-22.9,33.2
C=C(C)Cn1c2ccc(NC(=S)NCc3ccccc3F)cc2c(=O)n1C,-23.2*,nt,5.4,nt,0.1
Cc1ccc(S(=O)(=O)N[C@H]2CC[C@H](CC(=O)NC3CCCCC3)O[C@@H]2CO)cc1,-2.2,nt,0.2,nt,-2.8
CCc1nnc(NC(=O)C(NC(=O)c2ccccc2Cl)C(C)C)s1 (stereo not given),13.2,90.7,nt,30.3,nt
COCCN1Cc2cccc(C(=O)Nc3cccc(-c4nc5ccccc5[nH]4)c3)c2C1=O,5.2,102.3,5.5,13.4,2.3
CSc1nc(C)c(C(=O)Nc2ccccc2)c(C)c1C#N,-21.0*,99.4,-3.4,8.8,3.0
C[C@@H]1CN([C@H](C)CO)C(=O)c2cc(C#CC(C)(C)O)cnc2O[C@H]1CN(C)Cc1cncnc1,4.6,nt,1.8,nt,-4.4
Cc1ccc(N/N=C/c2ccncc2)cc1,3.8,106.7,-4.7,27.0,1.2
COc1cc(/C=C2/SC(=S)N(CC(=O)O)C2=O)ccc1OC(=O)c1cccs1,-19.4*,101.2,nt,3.2,nt
COc1ccc(S(=O)(=O)NNC(=S)NCCc2ccccc2)c(OC)c1,-24.8*,97.6,-2.6,1.0,-0.2
CC(NC(=S)Nc1ccc([N+](=O)[O-])cc1)c1ccncc1 (stereo not given),-27.3*,102.9,nt,-12.7,nt
Cc1ccc(S(=O)(=O)N2CCC(C)CC2)c([N+](=O)[O-])c1,-24.6*,106.2,-1.0,-0.9,5.7
O=C(N/N=C/c1cc(Br)c(O)c(Br)c1O)c1cccnc1,-19.9*,133.3,-0.1,13.0,-0.1
C/C(=N\NC(=O)c1cc(-c2ccc(C)s2)[nH]n1)c1ccncc1,-15.1*,104.7,-0.6,0.3,-0.8
COc1ccc(C2c3[nH]c4ccccc4c3C[C@H]3C(=O)N(c4ccccc4C(=O)N4CCC(C(=O)O)CC4)C(=O)N23)cc1 (stereo not given in full),-8.4,131.2,-2.8,342.5*,0.6
CNC[C@H]1OCCCC[C@H](C)Oc2ccc(NS(=O)(=O)c3ccc(OC)cc3)cc2C(=O)N([C@@H](C)CO)C[C@H]1C,-0.2,nt,-0.8,nt,0.2
C[C@H](CO)N1C[C@H](C)[C@H](CN(C)S(=O)(=O)c2cn(C)cn2)Oc2ncc(/C=C/c3ccccc3)cc2C1=O,-0.8,nt,1.7,nt,96.6*!
C[C@@H]1CN([C@@H](C)CO)C(=O)CCCn2cc(nn2)CO[C@@H]1CN(C)C(=O)CCCN(C)C,0.3,nt,-0.4,nt,96.6*
CCC1(c2ccccc2)ON(c2c(Br)cccc2Br)C1=O (stereo not given),8.6,122.0,-7.7,717.6*,6.0
